# An excerpt weighted towards active compounds, which were near 3.6% of everything screened.
# PAFAH2 FP inh: PAFAH2 (human) inhibition. Q99487. recombinant PAFAH2, FP-rhodamine activity probe, fluorescence polarization. inhibition, % at 3.39 µM. 340,000 tested, 0.99% active. AID 492956;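 active means inhibition above the mean over all tested compounds plus 3 SD, cut at about 30% in these data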;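 further: inhibitors block probe labeling of enzyme so polarization drops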
# pPAFAH FP inh: pPAFAH (human) enzyme inhibition | recombinant pPAFAH, FP-rhodamine probe fluorescence polarization | 330,000 tested, 1.5% active | inhibition, % at 3.39 µM | Q13093 | AID 463082;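 active means inhibition above the mean inhibition across the screen plus 3 SD, cut at about 25% in these data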;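 further: inhibitors block binding of the rhodamine activity-based probe so polarization drops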
# PAFAH1B2 FP inh: inhibitors of human PAFAH1B2. P68402. recombinant PAFAH1B2, FP-rhodamine activity probe, fluorescence polarization. AID 492953. inhibition, % at 3.39 µM. 340,000 tested, 1.2% active;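 active means inhibition above the mean of all tested compounds plus 3 SD, cut at about 24% in these data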
# Target sequence (P68402 whole entry, looked up): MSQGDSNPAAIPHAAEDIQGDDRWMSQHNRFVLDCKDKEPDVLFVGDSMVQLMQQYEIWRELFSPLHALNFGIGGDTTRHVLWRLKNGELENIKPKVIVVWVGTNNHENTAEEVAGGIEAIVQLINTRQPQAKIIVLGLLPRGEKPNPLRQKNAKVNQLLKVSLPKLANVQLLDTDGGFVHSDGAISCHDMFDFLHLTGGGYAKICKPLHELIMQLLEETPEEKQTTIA
# VIM-2 inh: inhibitors of Pseudomonas aeruginosa VIM-2 metallo-beta-lactamase | inhibition, % at 5.6 µM | AID 1527 | purified VIM-2, nitrocefin hydrolysis, epi-absorbance fluorescence | 290,000 tested, 0.89% active;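 active means inhibition above the mean of all tested compounds plus 3 SD, cutoff set per screening run, cut at about 7.5% in these data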;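 further: red hydrolysis product quenches plate fluorescence so inhibitors raise well fluorescence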
# IMP-1 inh: blocks Pseudomonas aeruginosa IMP-1 metallo-beta-lactamase. purified IMP-1, nitrocefin hydrolysis, epi-absorbance fluorescence. inhibition, % at 5.6 µM. 290,000 tested, 0.45% active. AID 1556;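 active means inhibition above the mean plus 3 SD of all compounds in the same screening run, cut at about 4.5% in these data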
#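 System: Purified IMP-1 | Read-out basis: Percent enzyme inhibition | Controls: IMP-1 with DMSO as 0%, enzyme-free DMSO as 100% | Replicates: One well per compound | Doses: 5.6 µM nominal single concentration | Detection: Epi-absorbance fluorescence, 480 nm excitation, 530 nm emission | Incubation: 25 °C, 15 min preincubation, 25 min reaction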
# PAFAH1B3 FP inh: inhibitors of human PAFAH1B3; recombinant PAFAH1B3, FP-rhodamine probe, fluorescence polarization; inhibition, % at 3.39 µM; 340,000 tested, 0.28% active;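 active means inhibition above the screen-wide average of all tested compounds plus 3 SD, cut at about 25% in these data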
# Target sequence (Q15102 whole entry, looked up): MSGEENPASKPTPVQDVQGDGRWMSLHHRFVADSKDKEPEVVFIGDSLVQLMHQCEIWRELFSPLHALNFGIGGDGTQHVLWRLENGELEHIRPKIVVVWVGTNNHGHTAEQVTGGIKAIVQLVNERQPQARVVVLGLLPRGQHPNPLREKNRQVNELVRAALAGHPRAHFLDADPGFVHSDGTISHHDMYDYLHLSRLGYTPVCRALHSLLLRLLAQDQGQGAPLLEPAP
# pPAFAH FP conf: confirmation of human plasma PAF acetylhydrolase (pPAFAH) inhibitors. shares compounds with pPAFAH FP inh. recombinant pPAFAH, FP-Rh probe fluorescence polarization. inhibition, % at 3.39 µM. 2,300 tested, 72% active. AID 463230;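 active means mean inhibition of the triplicate above the hit cutoff set for the earlier primary screen, cut at about 25% in these data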
# Numbers stand for hits; - = inactive; . = no result shown.
SMILES,PAFAH2 FP inh,pPAFAH FP inh,PAFAH1B2 FP inh,VIM-2 inh,IMP-1 inh,PAFAH1B3 FP inh,pPAFAH FP conf
Cc1ccccc1NC(=O)CSc1nnc(-c2ccco2)c(-c2ccco2)n1,-,45,-,-,-,-,-
O=C(CC(=O)c1ccccc1)CC(O)(C=Cc1ccccc1)c1ccccc1 (configuration not stated),-,.,-,.,.,-,.
Cc1oc2c(c1C(=O)c1ccccc1)C(=O)C(=O)c1ccccc1-2,34,36,-,-,-,-,25
COC(=O)CCC(=O)OC1(C)C(=O)C2=COC(c3ccc(OC)cc3)=CC2=C(Br)C1=O (configuration not stated),.,35,.,.,.,.,-
CCOC(=O)N1CCN(c2cc(NCCC(=O)O)c3c4c(onc24)-c2ccccc2C3=O)CC1,-,55,-,-,-,-,37
COc1ccc(Nc2nnc(SC(C(=O)Nc3ccc(OC)c(Cl)c3)c3ccccc3)s2)cc1 (configuration not stated),-,35,-,-,-,-,-
CC12CCC(C(S(=O)(=O)Nc3ccccc3)C1=O)C2(C)C (configuration not stated),-,.,-,.,.,-,.
O=c1cc(-c2ccc(O)c(O)c2)oc2c1ccc1ccccc12,48,78,-,.,.,34,82
COc1ccc2[nH]c(C(=O)O)c(NS(=O)(=O)c3ccc(C)c(C)c3)c2c1,-,-,-,-,-,-,.
O=C(Cc1cnn(-c2ccccc2)c1)c1ccc(O)c(O)c1O,-,73,-,-,-,-,54
O=C1/C(=C/C=C/c2ccco2)SC(=S)N1c1ccc(O)cc1,-,83,-,-,-,-,41
Cc1cc(C)nc(SCC(=O)c2cc3ccccc3oc2=O)n1,-,-,-,-,-,-,.
COc1ccc(NS(=O)(=O)c2ccc(N/N=C(\C)c3ccncc3)c([N+](=O)[O-])c2)cc1,-,57,-,-,-,-,55
Cc1cc(C(C#N)c2ccc(Cl)cc2)c(Cl)cc1NC(=O)c1cc(I)cc(I)c1O (configuration not stated),-,47,-,.,.,-,41
CC1CCCN(C(=O)COC(=O)c2cc(-c3cccs3)nn2-c2ccccc2)C1 (configuration not stated),-,-,-,.,.,-,.
COc1ccc(CNC(=O)COC(=O)CCCOc2ccc(Cl)cc2Cl)cc1,-,35,-,-,-,-,-
CSc1ncccc1C(=O)OCC(=O)Nc1ccc(C)c(S(=O)(=O)N2CCOCC2)c1,-,-,-,.,.,-,.
O=[N+]([O-])c1ccccc1-c1ccc(/C=N/n2cnnc2)o1,-,-,-,-,-,-,.
Cc1ccc(S(=O)(=O)N(C)C)cc1NC(=O)COC(=O)CCNS(=O)(=O)c1ccccc1,-,.,-,.,.,-,.
Nc1cc(C(=O)O)c(N)c2c1C(=O)c1ccccc1C2=O,66,74,56,-,-,73,54
CCCCn1c(N)c(N(CCOC)C(=O)CCNC(=O)c2ccc(Br)cc2)c(=O)[nH]c1=O,-,-,-,.,.,-,.
O=C(NN=C1CCCCCC1)c1cc2ccccc2cc1O,-,58,-,-,-,-,-
COc1ccc(CNC(=O)CN(C(=O)CCC(=O)Nc2nccs2)c2ccccc2C)cc1,-,-,-,-,-,-,.
COc1ccc(C(C)(C)C)cc1NC(=O)COC(=O)C1=NNC(=O)CC1,-,-,-,.,.,-,.
CN(C)C(=O)CCc1ccc2c3c([nH]c2c1)[C@]1(CCC2CCCC2)[C@@H](C(=O)N2CCOCC2)C[C@H](CC(=O)NCCc2ccccn2)C(=O)N1CC3,-,-,-,.,.,-,.
SMILES,PAFAH2 FP inh,pPAFAH FP inh,PAFAH1B2 FP inh,VIM-2 inh,IMP-1 inh,PAFAH1B3 FP inh,pPAFAH FP conf
CCc1cc2c(-c3ccccc3)cc(=O)oc2cc1OCC(=O)NCC1CCC(C(=O)O)CC1 (configuration not stated),-,-,-,-,-,-,.
CC(C)=CCc1c(O)c(CC=C(C)C)c2c(c1O)-c1cc(O)c(O)cc1CC2,.,76,.,.,.,.,56
C(=Nc1cccc2c(N=Cc3ccco3)cccc12)c1ccco1,-,45,-,-,16,-,-
Cc1ccc(Nc2ccc(N)cc2S(=O)(=O)O)cc1,-,50,-,-,-,-,-
CN(C)c1ccc(C(=O)/C=C/c2cccnc2)cc1,-,-,-,-,-,-,.
Cc1ccc(C(=O)N/N=C\c2ccc(Br)o2)o1,-,-,-,-,-,-,.
CN(C)c1cccc(C(=O)NCC(c2ccco2)N(C)C)c1 (configuration not stated),-,-,-,-,-,-,.
CCC(C)c1ccccc1N1CC(C(=O)N2CCN(S(=O)(=O)c3cccc([N+](=O)[O-])c3)CC2)CC1=O (configuration not stated),-,.,-,.,.,-,.
Cc1nc2ccc(C(=O)OCc3nnc(-c4ccc(Br)cc4)o3)cc2nc1C,-,-,-,-,-,-,.
COc1ccc(-c2csc(NC(=O)c3ccccc3NS(=O)(=O)c3ccc(C)cc3)n2)cc1,36,39,-,-,-,-,49
COc1ccc(CCC(=O)NC(C)C)cc1,-,-,-,-,-,-,.
O=c1oc2c(CN3CCCCC3)c(O)ccc2c2c1CCCC2,-,37.6,-,-,-,-,-
CCCCCCCCCCCCCCCC[n+]1ccc(/C=N/O)cc1,-,50,33,-,-,61,40
CN1CCN(CC(=O)N2CCn3c4c(c5cc(C6CCCCC6)ccc53)CCCC42)CC1 (configuration not stated),-,36,-,-,-,-,54
COc1ccc(-c2cc(=O)oc3cc(OCC(=O)NCCCn4ccnc4)ccc23)cc1,-,-,-,-,-,-,.
CC1(C)CCC[C@]2(C)C(CS(=O)c3ccccc3)=C(C=O)CC[C@@H]12 (some centres not stated),-,-,-,.,.,-,.
CSCCC(NC(=O)COc1ccccc1)C(=O)N1CC(C)OC(C)C1 (configuration not stated),-,-,-,.,.,-,.
CCNc1ccc(Br)cc(C(=O)/C=C/c2ccc(Cl)cc2)c1=O,-,53,-,-,4.5,-,27
CCOC(=O)Cc1cc(=O)n(-c2nc3ccccc3s2)[nH]1,30.5,40.8,-,-,-,-,-
CC(C)(C)c1ccc(O)c(N=Cc2cc3c(cc2[N+](=O)[O-])OCO3)c1,-,41.3,-,-,-,-,-
CCOC(=O)C1=C(COC(=O)/C=C/c2cccc(F)c2)NC(=O)NC1C (configuration not stated),-,-,-,.,.,-,.
CC(C)(C)C(=O)Nc1scc(-c2ccc(-c3ccccc3)cc2)c1C(=O)O,-,43,-,-,-,-,25
O=C1CC(c2ccc(O)c(O)c2)Oc2c1ccc(O)c2O (configuration not stated),50,60,-,.,.,-,60
Oc1ccc(-c2csc(-c3ccccc3)n2)cc1O,-,45,-,-,-,-,59
CN(C)c1cccc(C(=O)OCC(=O)Nc2ccccc2-c2ccccc2)c1,-,-,-,-,-,-,.
CCn1c2ccccc2c2nnc(SCC(=O)NC3CCS(=O)(=O)C3)nc21 (configuration not stated),-,-,-,-,-,-,.
Cc1ccc(C2C(C#N)=C(N)Oc3c2sc2ccccc32)o1 (configuration not stated),.,38,.,-,-,.,30
O=C(COC(=O)c1ccc2[nH]c3c(c2c1)CCCC3)Nc1ccc(Cl)cc1Cl,-,-,-,-,-,-,.

# Assay outcomes as filed in PubChem.
